Experimental data reported in ChEMBL document CHEMBL1139875, “Discovery of 4-aminobutyric acid derivatives possessing anticonvulsant and antinociceptive activities: a hybrid pharmacophore approach” (2007).
Activity calls are given as the source filed them. The calls are words filed in the database; no cut-off is given here.

Legend:
Rattus norvegicus [1] = test: Anti-cold allodynia effect in Sprague-Dawley rat CCI model assessed as duration of paw withdrawal 100 mg/kg, ip after 1 hr; type: functional; conditions: route intraperitoneal
Procedure, shortened: (§1)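 CCI by sciatic nerve ligation under pentobarbital (65 mg/kg i.p.). Rats tested at baseline and 9 days post-surgery; those with allodynia dosed i.p. 100 mg/kg, vehicle 30% v/v PEG 400 in water. Acetone (100-200 µL) misted on midplantar affected paw; withdrawal duration recorded, three samples averaged, at least 3 min apart; n = 4.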

Mus musculus [2] = test: Analgesic activity in Swiss Albino mouse assessed as inhibition of acetic acid-induced writhing responses at 100 mg/kg, ip; type: functional; conditions: route intraperitoneal
Procedure, shortened: (§2)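 Mice in groups of six dosed i.p. at 100 mg/kg, controls receiving 30% v/v PEG 400 in water. Writhing induced by i.p. 0.1 mL of 3% v/v acetic acid 1 h after drug. Writhes (abdominal stretch with at least one hind limb extended) counted over 30 min; % inhibition calculated. Mean ± SEM, Student's t test.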

Mus musculus [3] = test: Anticonvulsant activity in Swiss Albino mouse at 300 mg/kg, ip after 4 hrs by scPIC test; type: functional, organism-based; parameters: dose 300 mg/kg
Procedure, shortened: (§3)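 Mice (Swiss, 20-25 g) given i.p. doses of 30, 100 and 300 mg/kg under ADD program protocols, three per group, examined at 0.5 and 4 h in MES, scPTZ, scSTY or scPIC seizure tests. Value is the minimum dose protecting half or more of the mice.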

Mus musculus [4] = test: Anticonvulsant activity in Swiss Albino mouse at 300 mg/kg, ip after 0.5 hr by MES test; type: functional, organism-based; parameters: dose 300 mg/kg; procedure, shortened: as §3
Mus musculus [5] = test: Neurotoxicity in Swiss Albino mouse at 300 mg/kg, ip after 4 hrs by rotarod test; type: functional, organism-based; parameters: dose 300 mg/kg
Procedure, shortened: (§4)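 Swiss mice (20-25 g) are trained on an accelerating rotorod (10 rpm, 3.2 cm rod), then injected i.p. at 30, 100 or 300 mg/kg, with three per group. Neurotoxicity means failure to keep equilibrium for at least 1 min in each of three trials, checked at 0.5 and 4 h. The value reported is the minimum dose affecting half or more of the mice.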

Mus musculus [6] = test: Anticonvulsant activity in Swiss Albino mouse at 300 mg/kg, ip after 0.5 hr by scPTZ test; type: functional, organism-based; parameters: dose 300 mg/kg; procedure, shortened: as §3
Mus musculus [7] = test: Neurotoxicity in Swiss Albino mouse at 300 mg/kg, ip after 0.5 hr by rotarod test; type: functional, organism-based; parameters: dose 300 mg/kg; procedure, shortened: as §4
Rattus norvegicus [8] = test: Anti-cold allodynia effect in Sprague-Dawley rat CCI model assessed as duration of paw withdrawal 100 mg/kg, ip after 2.5 hr; type: functional; conditions: route intraperitoneal; procedure, shortened: as §1
Mus musculus [9] = test: Anticonvulsant activity in Swiss Albino mouse at 300 mg/kg, ip after 0.5 hr by scPIC test; type: functional, organism-based; parameters: dose 300 mg/kg; procedure, shortened: as §3
Mus musculus [10] = test: Anticonvulsant activity in Swiss Albino mouse at 300 mg/kg, ip after 4 hrs by MES test; type: functional, organism-based; parameters: dose 300 mg/kg; procedure, shortened: as §3
Mus musculus [11] = test: Anticonvulsant activity in Swiss Albino mouse at 300 mg/kg, ip after 4 hrs by scSTY test; type: functional, organism-based; parameters: dose 300 mg/kg; procedure, shortened: as §3
Rattus norvegicus [12] = test: Anti-cold allodynia effect in Sprague-Dawley rat CCI model assessed as duration of paw withdrawal 100 mg/kg, ip after 1.5 hr; type: functional; conditions: route intraperitoneal; procedure, shortened: as §1
Rattus norvegicus [13] = test: Anti-cold allodynia effect in Sprague-Dawley rat CCI model assessed as duration of paw withdrawal 100 mg/kg, ip after 2 hr; type: functional; conditions: route intraperitoneal; procedure, shortened: as §1
Rattus norvegicus [14] = test: Anti-cold allodynia effect in Sprague-Dawley rat CCI model assessed as duration of paw withdrawal at 100 mg/kg, ip after 0.5 hr; type: functional; conditions: route intraperitoneal; procedure, shortened: as §1
Mus musculus [15] = test: Anticonvulsant activity in Swiss Albino mouse at 300 mg/kg, ip after 0.5 hr by scSTY test; type: functional, organism-based; parameters: dose 300 mg/kg; procedure, shortened: as §3
Mus musculus [16] = test: Analgesic activity in Swiss Albino mouse assessed as number of acetic acid-induced writhing per 30 min after 100 mg/kg, ip; type: functional; conditions: route intraperitoneal; procedure, shortened: as §2

In the case of `O=C(O)CCCNC(=O)N/N=C/c1cccc([N+](=O)[O-])c1`, the Activity (Rattus norvegicus [1]) is reported as 56.9 s, the inhibition in vivo at 100 mg/kg (Mus musculus [2]) is reported as 90% and the Activity (Mus musculus [3]) is reported as “Active”. For the same molecule, the Activity (Mus musculus [4]) was “inactive”, the Activity (Mus musculus [5]) was “inactive” and the Activity (Mus musculus [6]) was “Active”. The Activity (Mus musculus [7]) was “inactive”, the Activity (Rattus norvegicus [8]) was 13.7 s and the Activity (Mus musculus [9]) was “Active”. The Activity (Mus musculus [10]) was “inactive”, the Activity (Mus musculus [11]) was “inactive” and the Activity (Rattus norvegicus [12]) was 44.5 s. For the same molecule, the Activity (Rattus norvegicus [13]) was 39.5 s, the Activity (Rattus norvegicus [14]) was 46.3 s and the Activity (Mus musculus [15]) was “inactive”. It also gave an Activity (Mus musculus [16]) of 17.7.
